One may read the Ki as the dissociation constant of the complex between target and ligand, obtained from inhibition or displacement. The term kcat denotes the number of substrate molecules converted per active site and unit of time at saturation. By Km is commonly meant the concentration of substrate that gives half-maximal velocity. Usually IC50 stands for the concentration that inhibits the measured activity by half. The term pKa denotes the pH at which an ionisable group is half protonated.

Values joined by “and” are separate entries in the source; they are usually repeats but may differ in a detail not shown here. Identical values can stand only once. Like-named read-outs stand apart in the source and are kept apart here.

For data set [1] the following is noted: aqueous solution; cited from earlier work.
For the next data set, the target named is T1, Mn-hArgI (Homo sapiens, UniProt P05089).
T1 sequence (P05089 1-322): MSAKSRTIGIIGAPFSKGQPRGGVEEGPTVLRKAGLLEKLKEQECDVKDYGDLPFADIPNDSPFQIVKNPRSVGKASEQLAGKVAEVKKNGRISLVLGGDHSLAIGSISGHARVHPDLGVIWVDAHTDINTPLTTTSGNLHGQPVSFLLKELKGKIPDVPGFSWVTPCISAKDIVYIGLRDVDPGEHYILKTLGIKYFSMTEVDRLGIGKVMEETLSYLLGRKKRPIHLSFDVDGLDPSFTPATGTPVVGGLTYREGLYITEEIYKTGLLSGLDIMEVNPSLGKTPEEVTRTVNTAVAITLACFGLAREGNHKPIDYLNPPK
The data set can be described thus: Inhibition of Mn-hArgI by L-Orn and L-Leu. In kind it is biochemical.

Another data set has as its target T2, Co-hArgI (Homo sapiens, UniProt P05089).
T2 sequence (P05089 1-322): T1 sequence (P05089 1-322)
Kind of data set: Inhibition of Co-hArgI by L-Orn and L-Leu. Format: biochemical.

The target in a further data set is hArgII. The conditions noted are these: cited from earlier work.
In another data set the target is rat Arginase I. The conditions noted are these: rat Arginase I at pH 9.0; cited from earlier work.
A short description of data set [2]: Steady-state kinetics of L-Arg hydrolysis by purified hArgI. The conditions noted are these: for kcat: hydrolysis of L-Arg, 100 mM Hepes buffer; for Fold change KM L-Arg: pH 7.4 vs pH 8.5; for Km: read-out: KM L-Arg. In kind it is biochemical. In outline: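 His6-TEV-tagged human ArgI expressed in E. coli BL21 and IMAC-purified. Loaded with 10 mM CoCl2 or MnSO4 (15 min, 50–55 °C), then exchanged into 100 mM HEPES/10% glycerol, pH 7.4. Concentration taken from A280 in 6 M guanidinium. Enzyme-started reactions quenched with 12 N HCl after 30 s. Urea derivatised with DAMO/thiosemicarbazide/Fe3+ (COLDER) by 15 min boiling, read at A530 with L-Arg blanks. At least triplicate; Michaelis–Menten fit.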

Data set [3] in a line: pH rate dependence of manganese and cobalt arginase. In kind it is biochemical. The conditions noted are these: for apparent pKa of kcat vs pH (one-pKa model) / apparent pKa of 1/KM vs pH, lower pKa / apparent pKa of 1/KM vs pH, upper pKa: 37 °C; for apparent pKa of kcat vs pH (one-pKa model): Co-hArgI value tentative; for apparent pKa of 1/KM vs pH, lower pKa / apparent pKa of 1/KM vs pH, upper pKa: bell shaped curve; for ascending limb pKa of kcat/KM vs pH (fit) / descending limb pKa of kcat/KM vs pH (fit): two pKa Henderson-Hasselbach model. In outline:
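Mn- or Co-substituted enzyme assayed at 37 °C, at least in triplicate, in 100 mM buffers: acetate (pH 5–5.5), MES (6–6.5), HEPES (7–7.8), Tris (8–9), Capso (9–10.5). L-Arg ranged 30 µM–80 mM depending on pH. Michaelis–Menten fits gave kcat and KM. kcat/KM versus pH fitted to a Henderson–Hasselbalch form for ascending and descending pKa, with Segel correction. Log kcat and 1/KM plotted versus pH.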

A short description of data set [4]: Serum stability in pooled human serum. Format: in vitro ADME. The conditions noted are these: 1 μM enzyme, 37 °C. In outline:
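Purified His-tagged hArgI (E. coli BL21, IMAC, metal-loaded with 10 mM CoCl2 or MnSO4, 15 min at 50–55 °C) added at 1 µM to pooled human serum at 37 °C. Aliquots taken at time points and tested in triplicate for hydrolysis of 1 mM L-Arg. Rate versus time fitted to a single exponential or a biphasic decay model to give t1/2.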

The subject of a further data set is melanoma cell line A375. The conditions noted are these: for IC50: A375 melanoma cells, MTT.
A short description of data set [5]: Thermal denaturation by circular dichroism. The conditions noted are these: 100 mM phosphate buffer, pH 7.4, θ222. Format: physicochemical. The essentials: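 Co-substituted enzyme at 6 µM in 100 mM phosphate, pH 7.4. Molar ellipticity at 222 nm monitored from 25 to 90 °C. Fraction denatured calculated as the ratio to the ellipticity of fully unfolded protein. Data fitted to a modified logistic equation for the transition midpoint.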

Data set [6] in a line: Kinetics of deactivation in HEPES buffer with added Co^2+. The conditions noted are these: 100 mM HEPES, pH 7.4, 37 °C, in the presence of 500 μM Co^2+. Format: physicochemical.
The subject of data set [7] is hepatocellular carcinoma cell line, Hep3b. Kind of data set: In vitro cytotoxicity. In kind it is cell-based, human.
For data set [8] the following is noted: cited from earlier work.
The conditions of data set [9]: rat enzyme; cited from earlier work.

With `NC(N)=NCCN1CCNCCNCCNCC1.[Zn+2]`, in [1], the “apparent pKa of guanidinium deprotonation” value is recorded as 5.9.

Consider `CC(C)C[C@H](N)C(=O)O` [L-Leu, L-Leucine], for which the inhibition constant Ki was 390 ± 40 µM on Mn-hArgI (Ki L-Leu, pH 7.4); 640 ± 40 µM at Mn-hArgI (Ki L-Leu, pH 8.5); 480 ± 50 µM on Co-hArgI (Ki L-Leu, pH 7.4); 1300 µM at Co-hArgI (Ki L-Leu, pH 8.5); 1 ± 0.1 mM at hArgII. Besides, the “Fold change Ki L-Leu” value is recorded as “(1.6) fold” on Mn-hArgI (pH 7.4 vs pH 8.5) and “(2.7) fold” on Co-hArgI (pH 7.4 vs pH 8.5).

For the molecule `NCCCC[C@H](N)C(=O)O` [L-Lys], the Ki on rat Arginase I was 900 µM.

Take `NCCC[C@H](N)C(=O)O` [L-Orn, L-Ornithine]: the Ki came out at 2400 µM on Mn-hArgI (read-out: Ki L-Orn, pH 7.4); 530 ± 60 µM on Mn-hArgI (read-out: Ki L-Orn, pH 8.5); 76 ± 16 µM on Co-hArgI (read-out: Ki L-Orn, pH 7.4); 50 ± 7 µM at Co-hArgI (read-out: Ki L-Orn, pH 8.5); 64 ± 9 µM on Co-hArgI (read-out: Ki L-Orn, pH 8.5, 37 °C).

B1: Mn-hArgI: recombinant human Arginase I with the native di-nuclear Mn^2+ cofactor (protein, UniProt P05089 1-322, looked up)
Arginase-1: T1 sequence (P05089 1-322)
modifications: Mn2+ cofactor
As for B1, the turnover number (kcat) in data set [2] (pH 7.4, 37 °C) is 300 ± 12 s⁻¹ and 300 s⁻¹. Also, the “Fold change KM L-Arg” value in [2] was “(1. 4) fold”. Besides, the Km in data set [2] (pH 7.4, 37 °C, listed as Mn-ArgI) turned out to be 2330 µM. Moreover, the Km in [2] (pH 8.5) came to 1600 µM. In data set [3], the “apparent pKa of kcat vs pH (one-pKa model)” value amounted to 8.1 ± 0.05; the “apparent pKa of 1/KM vs pH, lower pKa” value was 7.1 ± 0.1 and 7.1; the “apparent pKa of 1/KM vs pH, upper pKa” value is 10.7 ± 0.3 and 10.7; the “ascending limb pKa of kcat/KM vs pH (fit)” value stood at 8.4 ± 0.1. Also, the “descending limb pKa of kcat/KM vs pH (fit)” value in [3] is reported as 11.0 ± 0.1. Further, in data set [3] (over the pH range studied (log slope = 0.5)), the “fold increase of rate (kcat) with pH” value is given as “more than 30 fold”. In [3] (pH 6 to pH 8.5), the log kcat slope came to 0.5. The “t½ of activity (single exponential loss)” value in data set [4] came out at 4.8 ± 0.8 h. In the data set on melanoma cell line A375, the 50% inhibitory concentration (IC50) came out at 4.1 ± 0.1 nM.

B2: Co-hArgI: Co^2+ substituted human Arginase I, recombinant, His6-tagged, expressed in E. coli (protein, UniProt P05089 1-322, looked up)
Arginase-1: T1 sequence (P05089 1-322)
modifications: Co2+ substituted; His6 tag
For B2, in [2] (pH 7.4, 37 °C), the turnover number (kcat) is 240 ± 14 s⁻¹ and 240 s⁻¹; the Km turned out to be 190 ± 40 µM. In data set [2], the “Fold change KM L-Arg” value is listed as “(1.4) fold”. The Michaelis constant (Km) in data set [2] (pH 8.5) was 140 ± 10 µM. In data set [3], the “apparent pKa of kcat vs pH (one-pKa model)” value is listed as 5.2 ± 0.1; the “apparent pKa of 1/KM vs pH, lower pKa” value stood at 7.2 ± 0.1; the “apparent pKa of 1/KM vs pH, upper pKa” value is 9.7 ± 0.1 and 9.7; the “ascending limb pKa of kcat/KM vs pH (fit)” value was found to be 7.4 ± 0.1. Further, the “descending limb pKa of kcat/KM vs pH (fit)” value in data set [3] is on record as 10.0 ± 0.1. Further, the log kcat slope in [3] (pH 5 - 6) came out at 0.43. Further, the log kcat slope in [3] (pH 6 – 10.5) was ~ 0.03 and 0.03. Moreover, the “TM (mid-point temperature for unfolding)” value in data set [5] worked out at 74 °C. The “t½ of activity (monophasic sigmoidal loss)” value in data set [6] is 45 ± 2 h. Moreover, the “fold lower IC50 than Mn-hArgI” value in data set [7] (Hep3b) is recorded as 15 fold. In addition, the “fold lower IC50 value” in data set [7] (human hepatocellular carcinoma and melanoma cell lines) was 12-15 fold. Also, in the data set on melanoma cell line A375, the “fold increase in cytotoxicity vs Mn-hArgI” value is on record as ~ 13 fold and the IC50 was 0.32 ± 0.06 nM.

B3: bovine carboxypeptidase A: bovine carboxypeptidase A with Mn^2+ or Co^2+ as cofactor (protein, UniProt P00730 111-419, looked up)
Carboxypeptidase A1: ARSTNTFNYATYHTLDEIYDFMDLLVAEHPQLVSKLQIGRSYEGRPIYVLKFSTGGSNRPAIWIDLGIHSREWITQATGVWFAKKFTEDYGQDPSFTAILDSMDIFLEIVTNPDGFAFTHSQNRLWRKTRSVTSSSLCVGVDANRNWDAGFGKAGASSSPCSETYHGKYANSEVEVKSIVDFVKDHGNFKAFLSIHSYSQLLLYPYGYTTQSIPDKTELNQVAKSAVEALKSLYGTSYKYGSIITTIYQASGGSIDWSYNQGIKYSFTFELRDTGRYGFLLPASQIIPTAQETWLGVLTIMEHTLNNLY
modifications: Mn2+ or Co2+ cofactor
As for B3, the “acidic limb kinetic pKa” value is recorded as 5.3 in [8] (Co^2+ substitution) and 6.4 in data set [8] (Mn^2+ as a cofactor).

B4: metallo-β-lactamase from B. cereus: metallo-β-lactamase from B. cereus with Mn^2+ or Co^2+ cofactor (protein, UniProt P04190 31-257, looked up)
Metallo-beta-lactamase type 2: SQKVEKTVIKNETGTISISQLNKNVWVHTELGSFNGEAVPSNGLVLNTSKGLVLVDSSWDDKLTKELIEMVEKKFQKRVTDVIITHAHADRIGGIKTLKERGIKAHSTALTAELAKKNGYEEPLGDLQTVTNLKFGNMKVETFYPGKGHTEDNIVVWLPQYNILVGGCLVKSTSAKDLGNVADAYVNEWSTSIENVLKRYRNINAVVPGHGEVGDKGLLLHTLDLLK
modifications: Mn2+ or Co2+ cofactor
For the molecule B4, the pKa in data set [8] (Co^2+ as the cofactor) is given as 6.9; in data set [8] (with Mn^2+) it was 8.4.

B5: rat Mn-ArgI: rat Arginase I with Mn^2+, literature comparator (protein, UniProt P07824 1-323, looked up)
Arginase-1: MSSKPKPIEIIGAPFSKGQPRGGVEKGPAALRKAGLVEKLKETEYNVRDHGDLAFVDVPNDSPFQIVKNPRSVGKANEQLAAVVAETQKNGTISVVLGGDHSMAIGSISGHARVHPDLCVIWVDAHTDINTPLTTSSGNLHGQPVAFLLKELKGKFPDVPGFSWVTPCISAKDIVYIGLRDVDPGEHYIIKTLGIKYFSMTEVDKLGIGKVMEETFSYLLGRKKRPIHLSFDVDGLDPVFTPATGTPVVGGLSYREGLYITEEIYKTGLLSGLDIMEVNPTLGKTPEEVTRTVNTAVALTLSCFGTKREGNHKPETDYLKPPK
modifications: Mn2+ cofactor
On to B5, for which, in data set [9], the TM is 75 °C.

(Values after paper PMC2842482 (ACS chemical biology, 2010).)
